Experimental data as given in ChEMBL document CHEMBL1150419, “Structure-activity relationships of a peptide inhibitor of the human FcRn:human IgG interaction” (Bioorg Med Chem, 2008).
Peptide text beside a SMILES is read from it.

What was measured:
[1] = target: T1, IgG receptor FcRn large subunit p51 (Homo sapiens, UniProt P55899); assay: Binding affinity to human FcRn at pH 6 by surface plasmon resonance assay
Summary of the method: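 Soluble human FcRn coupled to the dextran surface of a CM5 chip; peptide dilutions flowed over the chip. The equilibrium response at each dilution was plotted against concentration and fitted to a steady-state affinity model to give Kd.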

[2] = target: T1, IgG receptor FcRn large subunit p51; assay: Inhibition of human IgG binding to soluble human FcRn by ELISA
Summary of the method: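 Biotinylated soluble human FcRn immobilized on neutravidin plates, incubated with hIgG (3 nM, constant) and peptide at varying concentrations for 2 h at 37 °C. After washing, bound hIgG detected with peroxidase-conjugated hIgG-specific Fab fragments.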

T1 sequence (P55899 whole entry): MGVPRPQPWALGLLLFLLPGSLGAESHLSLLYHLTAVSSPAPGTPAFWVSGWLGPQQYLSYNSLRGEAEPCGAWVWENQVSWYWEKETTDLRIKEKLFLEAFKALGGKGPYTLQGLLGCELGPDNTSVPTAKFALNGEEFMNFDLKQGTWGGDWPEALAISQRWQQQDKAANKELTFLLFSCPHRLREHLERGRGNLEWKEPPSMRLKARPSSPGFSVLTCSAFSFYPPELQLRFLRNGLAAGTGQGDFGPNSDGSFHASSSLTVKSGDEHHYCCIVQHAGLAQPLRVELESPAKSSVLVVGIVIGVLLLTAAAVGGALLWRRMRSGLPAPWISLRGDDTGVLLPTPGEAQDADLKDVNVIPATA

| Compound | Kd [1] | IC50 [2] |
| --- | --- | --- |
| CC(C)C[C@H](NC(=O)CNC(=O)[C@H](C)NC(=O)[C@H](Cc1ccccc1)NC(=O)[C@H](Cc1cnc[nH]1)NC(=O)CNC(=O)[C@@H](NC(=O)[C@H](CS)NC(=O)[C@H](Cc1ccccc1)NC(=O)[C@H](CCCNC(=N)N)NC(=O)[C@@H](N)CCC(N)=O)[C@@H](C)O)C(=O)N[C@@H](Cc1ccc(O)cc1)C(=O)N1CCC[C@H]1C(=O)N[C@@H](CS)C(=O)N[C@@H](CC(N)=O)C(=O)NCC(=O)N1CCC[C@H]1C(=O)O | 230 µM | > 125 µM |
| CC(C)C[C@H](NC(=O)CNC(=O)CNC(=O)[C@H](Cc1ccccc1)NC(=O)[C@H](Cc1cnc[nH]1)NC(=O)CNC(=O)[C@@H](NC(=O)[C@@H](NC(=O)[C@H](Cc1ccccc1)NC(=O)[C@H](CCCNC(=N)N)NC(=O)[C@@H](N)CCC(N)=O)C(C)(C)S)[C@@H](C)O)C(=O)N[C@@H](Cc1c(F)c(F)c(F)c(F)c1F)C(=O)N1CCC[C@H]1C(=O)N[C@@H](CS)C(=O)N[C@@H](CC(N)=O)C(=O)NCC(=O)N1CCC[C@H]1C(=O)O | 72 µM | > 125 µM |
| Cc1cccc(C[C@H](NC(=O)[C@H](Cc2cnc[nH]2)NC(=O)CNC(=O)[C@@H](NC(=O)[C@@H](NC(=O)[C@H](Cc2ccccc2)NC(=O)[C@H](CCCN=C(N)N)NC(=O)[C@@H](N)CCC(N)=O)C(C)(C)S)[C@@H](C)O)C(=O)NCC(=O)NCC(=O)N[C@@H](CC(C)C)C(=O)N[C@@H](Cc2ccc(O)cc2)C(=O)N2CCC[C@H]2C(=O)N[C@@H](CS)C(=O)N[C@@H](CC(N)=O)C(=O)NCC(=O)N2CCC[C@H]2C(=O)O)c1 | 0.67 µM | 4.1 µM |
| C[C@H](NC(=O)CNC(=O)CNC(=O)[C@H](Cc1ccccc1)NC(=O)[C@H](Cc1cnc[nH]1)NC(=O)CNC(=O)[C@@H](NC(=O)[C@H](CS)NC(=O)[C@H](Cc1ccccc1)NC(=O)[C@H](CCCN=C(N)N)NC(=O)[C@@H](N)CCC(N)=O)[C@@H](C)O)C(=O)N[C@@H](Cc1ccc(O)cc1)C(=O)N1CCC[C@H]1C(=O)N[C@@H](CS)C(=O)N[C@@H](CC(N)=O)C(=O)NCC(=O)N1CCC[C@H]1C(=O)O (H-QRFCTGHFGGAYPCNGP-OH) | 26 µM | 107 µM |
| CC(C)C[C@H](NC(=O)CNC(=O)CNC(=O)[C@H](Cc1ccc2ccccc2c1)NC(=O)[C@H](Cc1cnc[nH]1)NC(=O)CNC(=O)[C@@H](NC(=O)[C@@H](NC(=O)[C@H](Cc1ccccc1)NC(=O)[C@H](CCCN=C(N)N)NC(=O)[C@@H](N)CCC(N)=O)C(C)(C)S)[C@@H](C)O)C(=O)N[C@@H](Cc1ccc(O)cc1)C(=O)N1CCC[C@H]1C(=O)N[C@@H](CS)C(=O)N[C@@H](CC(N)=O)C(=O)NCC(=O)N1CCC[C@H]1C(=O)O | 11 µM | 90 µM |
| CC(C)C[C@@H](C(=O)N[C@@H](Cc1ccc(O)cc1)C(=O)N1CCC[C@H]1C(=O)N[C@@H](CS)C(=O)O)N(C)C(=O)CN(C)C(=O)CNC(=O)[C@H](Cc1ccccc1)NC(=O)[C@H](Cc1cscn1)NC(=O)CNC(=O)[C@@H](NC(=O)[C@@H](NC(=O)[C@H](Cc1ccccc1)NC(=O)[C@@H](N)CCCN=C(N)N)C(C)(C)S)[C@@H](C)O | 0.84 µM | 1.6 µM |
| CC(C)C[C@H](NC(=O)CNC(=O)CNC(=O)[C@H](Cc1ccccc1)NC(=O)[C@H](C)NC(=O)CNC(=O)[C@@H](NC(=O)[C@H](CS)NC(=O)[C@H](Cc1ccccc1)NC(=O)[C@H](CCCNC(=N)N)NC(=O)[C@@H](N)CCC(N)=O)[C@@H](C)O)C(=O)N[C@@H](Cc1ccc(O)cc1)C(=O)N1CCC[C@H]1C(=O)N[C@@H](CS)C(=O)N[C@@H](CC(N)=O)C(=O)NCC(=O)N1CCC[C@H]1C(=O)O | > 250 µM | > 125 µM |
| CC(C)C[C@H](NC(=O)CNC(=O)CNC(=O)[C@H](Cc1ccccc1)NC(=O)[C@H](Cc1cnc[nH]1)NC(=O)CNC(=O)[C@@H](NC(=O)[C@H](CCC(=O)O)NC(=O)[C@H](Cc1ccccc1)NC(=O)[C@H](CCCNC(=N)N)NC(=O)[C@@H](N)CCC(N)=O)[C@@H](C)O)C(=O)N[C@@H](Cc1ccc(O)cc1)C(=O)N1CCC[C@H]1C(=O)N[C@@H](CCN)C(=O)N[C@@H](CC(N)=O)C(=O)NCC(=O)N1CCC[C@H]1C(=O)O | 22 µM | 86 µM |
| CC(C)C[C@H](NC(=O)CNC(=O)CNC(=O)[C@H](C)NC(=O)[C@H](Cc1cnc[nH]1)NC(=O)CNC(=O)[C@@H](NC(=O)[C@H](CS)NC(=O)[C@H](Cc1ccccc1)NC(=O)[C@H](CCCNC(=N)N)NC(=O)[C@@H](N)CCC(N)=O)[C@@H](C)O)C(=O)N[C@@H](Cc1ccc(O)cc1)C(=O)N1CCC[C@H]1C(=O)N[C@@H](CS)C(=O)N[C@@H](CC(N)=O)C(=O)NCC(=O)N1CCC[C@H]1C(=O)O (H-QRFCTGHAGGLYPCNGP-OH) | > 250 µM | > 125 µM |
| H-QRFSTGHFGGLYPSNGP-OH | 230 µM | > 125 µM |
| CC(C)C[C@H](NC(=O)CNC(=O)CNC(=O)[C@H](Cc1ccccc1)NC(=O)[C@H](Cc1cnc[nH]1)NC(=O)CNC(=O)[C@@H](NC(=O)[C@H](CS)NC(=O)[C@H](Cc1ccccc1)NC(=O)[C@H](CCCN=C(N)N)NC(=O)[C@@H](N)CCC(N)=O)[C@@H](C)O)C(=O)N[C@@H](Cc1ccc(O)cc1)C(=O)N1CCC[C@H]1C(=O)N[C@H](CCS)C(=O)N[C@@H](CC(N)=O)C(=O)NCC(=O)N1CCC[C@H]1C(=O)O | 3.9 µM | 21 µM |
| CC(C)C[C@H](NC(=O)CNC(=O)CNC(=O)[C@H](Cc1ccccc1)NC(=O)[C@H](Cc1cnc[nH]1)NC(=O)CNC(=O)[C@@H](NC(=O)[C@@H](NC(=O)[C@H](Cc1ccccc1)NC(=O)[C@H](CCCNC(=N)N)NC(=O)[C@@H](N)CCC(N)=O)C(C)(C)S)[C@@H](C)O)C(=O)N[C@@H](Cc1ccc(O)cc1[N+](=O)[O-])C(=O)N1CCC[C@H]1C(=O)N[C@@H](CS)C(=O)N[C@@H](CC(N)=O)C(=O)NCC(=O)N1CCC[C@H]1C(=O)O | 290 µM | > 125 µM |
| CC(C)C[C@H](NC(=O)CN1CCC[C@H](NC(=O)[C@H](Cc2ccccc2)NC(=O)[C@H](Cc2cnc[nH]2)NC(=O)CNC(=O)[C@@H](NC(=O)[C@H](NC(=O)[C@H](Cc2ccccc2)NC(=O)[C@@H](N)CCCN=C(N)N)C(C)(C)S)[C@@H](C)O)C1=O)C(=O)N[C@@H](Cc1ccc(O)cc1)C(=O)N1CCC[C@H]1C(=O)N[C@@H](CS)C(=O)O | 0.67 µM | 7.2 µM |
| CC(C)C[C@H](NC(=O)CNC(=O)CNC(=O)[C@H](Cc1cccnc1)NC(=O)[C@H](Cc1cnc[nH]1)NC(=O)CNC(=O)[C@@H](NC(=O)[C@@H](NC(=O)[C@H](Cc1ccccc1)NC(=O)[C@H](CCCN=C(N)N)NC(=O)[C@@H](N)CCC(N)=O)C(C)(C)S)[C@@H](C)O)C(=O)N[C@@H](Cc1ccc(O)cc1)C(=O)N1CCC[C@H]1C(=O)N[C@@H](CS)C(=O)N[C@@H](CC(N)=O)C(=O)NCC(=O)N1CCC[C@H]1C(=O)O | 19 µM | 60 µM |
| CC(C)C[C@H](NC(=O)CNC(=O)CNC(=O)[C@H](Cc1ccccc1)NC(=O)[C@H](Cc1cnc[nH]1)NC(=O)CNC(=O)[C@@H](NC(=O)[C@H](CCC(=O)O)NC(=O)[C@H](Cc1ccccc1)NC(=O)[C@H](CCCNC(=N)N)NC(=O)[C@@H](N)CCC(N)=O)[C@@H](C)O)C(=O)N[C@@H](Cc1ccc(O)cc1)C(=O)N1CCC[C@H]1C(=O)N[C@@H](CCCCN)C(=O)N[C@@H](CC(N)=O)C(=O)NCC(=O)N1CCC[C@H]1C(=O)O | 27 µM | 100 µM |
| CC(C)C[C@@H](C(=O)N[C@@H](Cc1ccc(O)cc1)C(=O)N1CCC[C@H]1C(=O)N[C@@H](CS)C(=O)O)N(C)C(=O)CN(C)C(=O)CNC(=O)[C@H](CCc1ccccc1)NC(=O)[C@H](Cc1cnc[nH]1)NC(=O)CNC(=O)[C@@H](NC(=O)[C@@H](NC(=O)[C@H](Cc1ccccc1)NC(=O)[C@H](CCCNC(=N)N)NC(=O)[C@@H](N)CCC(N)=O)C(C)(C)S)[C@@H](C)O | 230 µM | 16 µM |
| CC(C)C[C@H](NC(=O)CNC(=O)CNC(=O)[C@H](Cc1ccccc1)NC(=O)[C@H](Cc1cnc[nH]1)NC(=O)CNC(=O)[C@@H](NC(=O)[C@H](CS)NC(=O)[C@H](Cc1ccccc1)NC(=O)[C@H](CCCN=C(N)N)NC(=O)[C@@H](N)CCC(N)=O)[C@@H](C)O)C(=O)N[C@@H](Cc1ccc(O)cc1)C(=O)N1CCC[C@H]1C(=O)N[C@@H](CS)C(=O)N[C@@H](C)C(=O)NCC(=O)N1CCC[C@H]1C(=O)O | 8 µM | 30 µM |
| COc1ccc(C[C@H](NC(=O)[C@H](Cc2cnc[nH]2)NC(=O)CNC(=O)[C@@H](NC(=O)[C@@H](NC(=O)[C@H](Cc2ccccc2)NC(=O)[C@H](CCCN=C(N)N)NC(=O)[C@@H](N)CCC(N)=O)C(C)(C)S)[C@@H](C)O)C(=O)NCC(=O)NCC(=O)N[C@@H](CC(C)C)C(=O)N[C@@H](Cc2ccc(O)cc2)C(=O)N2CCC[C@H]2C(=O)N[C@@H](CS)C(=O)N[C@@H](CC(N)=O)C(=O)NCC(=O)N2CCC[C@H]2C(=O)O)cc1 | 18 µM | 100 µM |
| CC(C)C[C@H](NC(=O)CNC(=O)CNC(=O)[C@H](Cc1ccccc1)NC(=O)[C@H](Cc1cnc[nH]1)NC(=O)CNC(=O)[C@@H](NC(=O)[C@H](CS)NC(=O)[C@H](Cc1ccccc1)NC(=O)[C@H](CCCNC(=N)N)NC(=O)[C@@H](N)CCC(N)=O)[C@@H](C)O)C(=O)N[C@@H](C)C(=O)N1CCC[C@H]1C(=O)N[C@@H](CS)C(=O)N[C@@H](CC(N)=O)C(=O)NCC(=O)N1CCC[C@H]1C(=O)O (H-QRFCTGHFGGLAPCNGP-OH) | > 250 µM | > 125 µM |
| CC(C)C[C@H](NC(=O)CNC(=O)CNC(=O)[C@H](Cc1ccccc1)NC(=O)[C@H](Cc1cnc[nH]1)NC(=O)CNC(=O)[C@@H](NC(=O)[C@@H](N)CS)[C@@H](C)O)C(=O)N[C@@H](Cc1ccc(O)cc1)C(=O)N1CCC[C@H]1C(=O)N[C@@H](CS)C(=O)O (H-CTGHFGGLYPC-OH) | 20 µM | 110 µM |
| H-TGHFGGLYP-OH | > 250 µM | > 250 µM |
| CC(C)C[C@@H](C(=O)N[C@@H](Cc1ccc(O)cc1)C(=O)N1CCC[C@H]1C(=O)N[C@@H](CS)C(=O)O)N(C)C(=O)CN1CCCC[C@@H](NC(=O)[C@H](Cc2ccccc2)NC(=O)[C@H](Cc2cnc[nH]2)NC(=O)CNC(=O)[C@@H](NC(=O)[C@H](NC(=O)[C@H](Cc2ccccc2)NC(=O)[C@@H](N)CCCNC(=N)N)C(C)(C)S)[C@@H](C)O)C1=O | 0.044 µM | 0.62 µM |
